The subject of data set [1] is serine hydrolases in the mouse brain membrane proteome. It counts as biochemical. The note with it: competitive ABPP. Put shortly:
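Mouse brain tissue Dounce-homogenized in PBS pH 7.5, spun at 1,400 × g for 5 min, then at 64,000 × g for 45 min; the membrane pellet was resuspended in PBS by sonication. Proteome at 1 mg/ml was preincubated with test compound at the indicated concentrations for 30 min at 37 °C. FP-rhodamine (1 μM final) was then added for 30 min at 25 °C, followed by SDS-PAGE and in-gel fluorescence scanning.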

The test system of data set [2] is MAGL. Nature of the data set: Competitive ABPP. It counts as biochemical, mouse. The note with it: brain proteome.
Data set [3] concerns the target T1, FAAH (Mus musculus, UniProt O08914).
T1 sequence (O08914 1-579): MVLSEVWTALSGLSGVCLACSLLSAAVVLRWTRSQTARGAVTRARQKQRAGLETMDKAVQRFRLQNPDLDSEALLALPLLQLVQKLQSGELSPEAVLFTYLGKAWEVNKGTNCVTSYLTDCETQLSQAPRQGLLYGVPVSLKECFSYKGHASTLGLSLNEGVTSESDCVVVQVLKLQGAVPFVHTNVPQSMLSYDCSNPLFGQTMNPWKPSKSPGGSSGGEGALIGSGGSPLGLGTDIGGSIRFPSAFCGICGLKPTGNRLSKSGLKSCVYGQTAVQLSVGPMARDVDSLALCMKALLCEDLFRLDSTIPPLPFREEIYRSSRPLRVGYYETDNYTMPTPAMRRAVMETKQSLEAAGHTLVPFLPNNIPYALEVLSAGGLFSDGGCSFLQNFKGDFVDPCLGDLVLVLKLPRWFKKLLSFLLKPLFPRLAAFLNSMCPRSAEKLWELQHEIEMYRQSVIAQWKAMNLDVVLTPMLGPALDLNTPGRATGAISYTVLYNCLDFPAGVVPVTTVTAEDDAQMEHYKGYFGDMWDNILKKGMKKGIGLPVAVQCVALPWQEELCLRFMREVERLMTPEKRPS
The note with it: mice, 20 mg/kg intraperitoneally, or 100 mg/kg orally; cited from earlier work.

Data set [4] has as its system MAGL. The note with it: mice, 20 mg/kg intraperitoneally, or 100 mg/kg orally; cited from earlier work.
The target of data set [5] is T2, NTE (Mus musculus, UniProt Q3TRM4).
T2 sequence (Q3TRM4 1-1355): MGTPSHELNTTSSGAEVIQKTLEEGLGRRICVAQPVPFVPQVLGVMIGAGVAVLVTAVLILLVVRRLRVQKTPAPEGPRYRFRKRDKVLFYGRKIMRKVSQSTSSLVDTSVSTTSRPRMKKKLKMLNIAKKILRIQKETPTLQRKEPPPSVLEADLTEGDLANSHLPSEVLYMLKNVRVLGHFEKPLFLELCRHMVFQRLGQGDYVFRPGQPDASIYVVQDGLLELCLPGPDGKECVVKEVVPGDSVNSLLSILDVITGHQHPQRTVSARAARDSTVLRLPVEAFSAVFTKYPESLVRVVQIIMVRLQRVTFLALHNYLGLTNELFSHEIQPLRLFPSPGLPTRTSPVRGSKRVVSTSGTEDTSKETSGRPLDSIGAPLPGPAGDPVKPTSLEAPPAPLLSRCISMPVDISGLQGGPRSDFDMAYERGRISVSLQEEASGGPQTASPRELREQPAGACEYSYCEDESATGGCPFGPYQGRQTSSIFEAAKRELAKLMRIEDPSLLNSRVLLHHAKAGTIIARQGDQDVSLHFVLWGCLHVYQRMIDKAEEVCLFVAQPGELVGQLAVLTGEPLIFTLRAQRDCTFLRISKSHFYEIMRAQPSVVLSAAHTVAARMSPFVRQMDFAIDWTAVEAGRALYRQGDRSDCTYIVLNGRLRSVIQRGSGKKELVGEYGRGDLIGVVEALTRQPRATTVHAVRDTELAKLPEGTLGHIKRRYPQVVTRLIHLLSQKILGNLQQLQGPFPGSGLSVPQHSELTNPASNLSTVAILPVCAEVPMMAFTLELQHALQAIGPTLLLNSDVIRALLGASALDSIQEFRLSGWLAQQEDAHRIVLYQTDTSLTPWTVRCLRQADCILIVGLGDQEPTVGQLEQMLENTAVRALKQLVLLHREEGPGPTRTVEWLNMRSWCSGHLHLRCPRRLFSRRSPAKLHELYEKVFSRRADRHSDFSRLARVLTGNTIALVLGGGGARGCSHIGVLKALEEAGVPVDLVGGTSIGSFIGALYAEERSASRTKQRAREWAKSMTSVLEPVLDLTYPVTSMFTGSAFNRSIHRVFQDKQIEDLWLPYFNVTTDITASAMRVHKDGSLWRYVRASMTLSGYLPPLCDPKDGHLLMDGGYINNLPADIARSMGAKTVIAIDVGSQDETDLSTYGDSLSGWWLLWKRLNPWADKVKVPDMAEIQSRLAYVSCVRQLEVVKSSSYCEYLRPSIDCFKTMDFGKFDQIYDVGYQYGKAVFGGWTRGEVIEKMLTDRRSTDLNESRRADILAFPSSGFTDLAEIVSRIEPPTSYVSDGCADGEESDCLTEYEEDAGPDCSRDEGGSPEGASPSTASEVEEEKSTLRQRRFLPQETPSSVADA
The note with it: mice, 20 mg/kg intraperitoneally, or 100 mg/kg orally; cited from earlier work.

For data set [6] the following is noted: mice, 20 mg/kg i.p. daily for 6 days; cited from earlier work.
The target of data set [7] is T2, NTE. Description: NTE activity after in vivo administration to mice. The note with it: 20 mg/kg, i.p., data not shown.
Data set [8] deals with T1, FAAH. Nature of the data set: FAAH activity after in vivo administration to mice. The note with it: administration to mice at doses that reduced MAGL activity; data not shown.
The test system of a further data set is total brain 2-AG levels. The note with it: upon administration to mice; cited from earlier work.

These results are taken from article PMC2828288 (Journal of medicinal chemistry, 2010).

Read-outs that look alike come from different tables or passages of the source.

On to `CN(CCC(c1ccccc1)c1ccccc1)C(=O)Oc1ccc([N+](=O)[O-])cc1` [Compound 9a, 4-nitrophenyl 3,3-diphenylpropyl(methyl)carbamate], for which, in data set [1], the “activity against FAAH, MAGL and other serine hydrolases” value (from here on “activity against FAAH”) was “inactive”.

On to `COc1ccc(C(O)(c2ccc(OC)c(OC)c2)C2CCN(C(=O)Oc3ccc([N+](=O)[O-])cc3)CC2)cc1OC` [Compound 33c, 4-nitrophenyl 4-(bis(3,4-dimethoxyphenyl)(hydroxy)methyl)piperidine-1-carboxylate], for which the Selectivity with MAGL [2] (MAGL over FAAH (ratio of IC50s)) is reported as greater than 38. Further, the “selectivity for MAGL over FAAH” value in the data set on MAGL [2] is 40–400 fold.

Regarding `CN(C(=O)Oc1ccc([N+](=O)[O-])cc1)C(c1ccccc1)c1ccccc1` [Compound 9b, 4-nitrophenyl benzhydryl(methyl)carbamate], the “activity against FAAH” value in [1] was “inactive”.

For `COc1ccccc1C(O)(c1ccccc1OC)C1CCN(C(=O)Oc2ccc([N+](=O)[O-])cc2)CC1` [Compound 33b, 4-nitrophenyl 4-(hydroxybis(2-methoxyphenyl)methyl)piperidine-1-carboxylate], the “selectivity for MAGL over FAAH” value in the data set on MAGL [2] is ~ 10 fold.

With `O=C(Oc1ccc([N+](=O)[O-])cc1)N1CCN(Cc2cccc(Oc3ccccc3)c2)CC1` [Compound 2], the “FAAH blockade in vivo” value at FAAH [3] is given as “completely blocked”. Further, the “MAGL blockade in vivo” value in the data set on MAGL [4] is listed as “completely blocked”. Further, the “NTE inhibition in vivo” value on NTE [5] is listed as “no inhibition of NTE was observed”. Further, the “death or overt signs of discomfort on chronic administration” value in [6] is “did not produce death or overt signs of discomfort”.

`O=C(Oc1ccc([N+](=O)[O-])cc1)N1CCN(Cc2ccc(-c3ccccc3)s2)CC1` [Compound 36h, 4-nitrophenyl 4-((5-phenylthiophen-2-yl)methyl)piperazine-1-carboxylate]: the “NTE inhibition in vivo” value on NTE [7] is “inhibited NTE”.

Regarding `O=C(Oc1ccc([N+](=O)[O-])cc1)N1CCN(Cc2cccc(Oc3cc(Cl)cc(Cl)c3)c2)CC1` [Compound 36q, 4-nitrophenyl 4-(3-(3,5-dichlorophenoxy)benzyl)piperazine-1-carboxylate], the “activity against FAAH” value in data set [1] is “unable to inhibit any of the hydrolases”.

For the molecule `COc1ccc(C(O)(c2ccc(OC)cc2)C2CCN(C(=O)Oc3ccc([N+](=O)[O-])cc3)C2)cc1` (stereo not drawn) [Compound 15, 4-nitrophenyl 3-(hydroxybis(4-methoxyphenyl)methyl)pyrrolidine-1-carboxylate], the “activity against FAAH” value in [1] is “inactive”.

Take `O=C(Oc1ccc([N+](=O)[O-])cc1)N1CCN(C(c2ccc(F)cc2)c2ccc(F)cc2)CC1` [Compound 5]: on FAAH [8], the “FAAH activity in vivo” value is recorded as “significantly blocked FAAH activity”.

Regarding `O=C(Oc1ccc([N+](=O)[O-])cc1)N1CCC(C(O)(c2ccc3c(c2)OCO3)c2ccc3c(c2)OCO3)CC1` [Compound 1, 4-nitrophenyl 4-(dibenzo[d][1,3]dioxol-5-yl(hydroxy)methyl)piperidine-1-carboxylate], the “elevation of total brain 2-AG levels” value in the data set with total brain 2-AG levels is greater than 8 fold.

In the case of `COc1ccc(C(O)(c2ccc(OC)cc2)C2CCN(C(=O)Oc3ccc([N+](=O)[O-])cc3)CC2)cc1` [Compound 6], at FAAH [8], the “FAAH activity in vivo” value is “significantly blocked FAAH activity”.
